Positions of bridges follow the written chain, without caps; N, C: chain ends. Non-standard residues stand in square brackets, D forms with d. Residues, ends and D or L forms follow the SMILES beside them. 1Nal = N[C@@H](Cc1cccc2ccccc12)C(=O)O
Columns and labels:
Format in all cases: cell-based
[1] = biological target: T1, Sodium channel protein type 9 subunit alpha (Homo sapiens, UniProt Q15858); test: Inhibition of human Nav1.7 expressed in HEK293 cells by whole cell patch clamp electrophysiology method
[2] = biological target: T1, Sodium channel protein type 9 subunit alpha; test: Inhibition of human Nav1.7 expressed in HEK293 cells assessed as inward peak current by ion-works quattro patch clamp electrophysiology method
[3] = biological target: T2, Sodium channel protein type 5 subunit alpha (Homo sapiens, UniProt Q14524); test: Inhibition of human Nav1.5 expressed in HEK293 cells by whole cell patch clamp electrophysiology method
Procedure, shortened: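 Stable HEK293 line expressing human NaV1.5, recorded on the PatchXpress 7000A. Percent inhibition versus concentration was pooled from at least 10 cells, with two to three points per concentration. The pooled set was fitted with a four-parameter Hill equation to give a single IC50 curve.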

[4] = biological target: T2, Sodium channel protein type 5 subunit alpha; test: Inhibition of human Nav1.5 expressed in HEK293 cells assessed as inward peak current by ion-works quattro patch clamp electrophysiology method
Procedure, shortened: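 Stable HEK293 line expressing human NaV1.5, recorded by population patch clamp on the IonWorks Quattro.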

T1 sequence (Q15858 whole entry): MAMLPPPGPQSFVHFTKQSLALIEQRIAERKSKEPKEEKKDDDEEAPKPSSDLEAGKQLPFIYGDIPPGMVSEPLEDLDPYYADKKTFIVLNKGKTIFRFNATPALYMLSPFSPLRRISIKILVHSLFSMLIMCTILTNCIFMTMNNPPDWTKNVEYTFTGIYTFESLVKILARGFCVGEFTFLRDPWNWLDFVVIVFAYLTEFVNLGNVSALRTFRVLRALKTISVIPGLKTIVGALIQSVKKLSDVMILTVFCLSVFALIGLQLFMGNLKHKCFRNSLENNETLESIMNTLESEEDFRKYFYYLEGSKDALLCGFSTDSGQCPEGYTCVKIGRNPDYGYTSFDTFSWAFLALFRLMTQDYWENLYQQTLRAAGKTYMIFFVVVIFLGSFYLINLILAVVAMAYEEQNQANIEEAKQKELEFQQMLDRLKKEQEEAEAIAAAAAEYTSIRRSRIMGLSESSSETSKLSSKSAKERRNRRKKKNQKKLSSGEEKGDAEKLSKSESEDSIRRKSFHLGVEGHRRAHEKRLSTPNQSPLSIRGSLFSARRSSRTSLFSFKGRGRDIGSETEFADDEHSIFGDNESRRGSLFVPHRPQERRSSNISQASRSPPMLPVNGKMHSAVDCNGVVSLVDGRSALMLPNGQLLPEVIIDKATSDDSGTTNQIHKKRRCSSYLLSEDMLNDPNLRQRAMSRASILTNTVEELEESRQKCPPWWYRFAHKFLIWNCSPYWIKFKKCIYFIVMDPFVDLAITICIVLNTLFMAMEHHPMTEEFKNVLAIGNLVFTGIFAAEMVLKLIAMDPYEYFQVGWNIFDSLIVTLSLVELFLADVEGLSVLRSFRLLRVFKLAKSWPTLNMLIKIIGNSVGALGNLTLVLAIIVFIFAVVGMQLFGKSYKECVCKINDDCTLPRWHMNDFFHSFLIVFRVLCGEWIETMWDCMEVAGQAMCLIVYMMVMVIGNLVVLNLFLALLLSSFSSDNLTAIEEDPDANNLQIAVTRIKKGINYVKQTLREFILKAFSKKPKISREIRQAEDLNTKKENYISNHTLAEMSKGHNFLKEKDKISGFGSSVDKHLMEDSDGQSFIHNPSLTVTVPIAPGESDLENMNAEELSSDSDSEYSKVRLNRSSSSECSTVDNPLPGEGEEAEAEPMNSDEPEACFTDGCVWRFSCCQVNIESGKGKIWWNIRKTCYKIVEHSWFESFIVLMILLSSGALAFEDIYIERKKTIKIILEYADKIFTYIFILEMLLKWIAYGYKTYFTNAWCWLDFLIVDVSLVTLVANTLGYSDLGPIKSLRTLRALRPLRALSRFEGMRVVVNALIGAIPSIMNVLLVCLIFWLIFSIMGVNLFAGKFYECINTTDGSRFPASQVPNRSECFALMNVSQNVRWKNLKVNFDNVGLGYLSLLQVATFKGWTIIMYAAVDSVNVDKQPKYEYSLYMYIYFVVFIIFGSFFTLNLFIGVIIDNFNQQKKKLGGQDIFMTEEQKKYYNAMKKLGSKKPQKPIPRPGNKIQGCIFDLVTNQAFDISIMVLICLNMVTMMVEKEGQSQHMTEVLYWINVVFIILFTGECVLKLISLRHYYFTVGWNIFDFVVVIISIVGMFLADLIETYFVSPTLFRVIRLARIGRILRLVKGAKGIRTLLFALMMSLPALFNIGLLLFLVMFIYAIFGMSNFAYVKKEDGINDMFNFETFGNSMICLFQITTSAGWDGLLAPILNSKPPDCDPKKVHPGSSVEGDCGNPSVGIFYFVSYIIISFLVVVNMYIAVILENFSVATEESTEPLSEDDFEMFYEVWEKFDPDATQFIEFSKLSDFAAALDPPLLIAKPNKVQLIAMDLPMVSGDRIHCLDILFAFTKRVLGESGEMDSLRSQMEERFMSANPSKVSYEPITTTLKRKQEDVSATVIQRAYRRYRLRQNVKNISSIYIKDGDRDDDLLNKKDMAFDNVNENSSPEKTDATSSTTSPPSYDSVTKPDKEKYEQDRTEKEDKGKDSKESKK
T2 sequence (Q14524 whole entry): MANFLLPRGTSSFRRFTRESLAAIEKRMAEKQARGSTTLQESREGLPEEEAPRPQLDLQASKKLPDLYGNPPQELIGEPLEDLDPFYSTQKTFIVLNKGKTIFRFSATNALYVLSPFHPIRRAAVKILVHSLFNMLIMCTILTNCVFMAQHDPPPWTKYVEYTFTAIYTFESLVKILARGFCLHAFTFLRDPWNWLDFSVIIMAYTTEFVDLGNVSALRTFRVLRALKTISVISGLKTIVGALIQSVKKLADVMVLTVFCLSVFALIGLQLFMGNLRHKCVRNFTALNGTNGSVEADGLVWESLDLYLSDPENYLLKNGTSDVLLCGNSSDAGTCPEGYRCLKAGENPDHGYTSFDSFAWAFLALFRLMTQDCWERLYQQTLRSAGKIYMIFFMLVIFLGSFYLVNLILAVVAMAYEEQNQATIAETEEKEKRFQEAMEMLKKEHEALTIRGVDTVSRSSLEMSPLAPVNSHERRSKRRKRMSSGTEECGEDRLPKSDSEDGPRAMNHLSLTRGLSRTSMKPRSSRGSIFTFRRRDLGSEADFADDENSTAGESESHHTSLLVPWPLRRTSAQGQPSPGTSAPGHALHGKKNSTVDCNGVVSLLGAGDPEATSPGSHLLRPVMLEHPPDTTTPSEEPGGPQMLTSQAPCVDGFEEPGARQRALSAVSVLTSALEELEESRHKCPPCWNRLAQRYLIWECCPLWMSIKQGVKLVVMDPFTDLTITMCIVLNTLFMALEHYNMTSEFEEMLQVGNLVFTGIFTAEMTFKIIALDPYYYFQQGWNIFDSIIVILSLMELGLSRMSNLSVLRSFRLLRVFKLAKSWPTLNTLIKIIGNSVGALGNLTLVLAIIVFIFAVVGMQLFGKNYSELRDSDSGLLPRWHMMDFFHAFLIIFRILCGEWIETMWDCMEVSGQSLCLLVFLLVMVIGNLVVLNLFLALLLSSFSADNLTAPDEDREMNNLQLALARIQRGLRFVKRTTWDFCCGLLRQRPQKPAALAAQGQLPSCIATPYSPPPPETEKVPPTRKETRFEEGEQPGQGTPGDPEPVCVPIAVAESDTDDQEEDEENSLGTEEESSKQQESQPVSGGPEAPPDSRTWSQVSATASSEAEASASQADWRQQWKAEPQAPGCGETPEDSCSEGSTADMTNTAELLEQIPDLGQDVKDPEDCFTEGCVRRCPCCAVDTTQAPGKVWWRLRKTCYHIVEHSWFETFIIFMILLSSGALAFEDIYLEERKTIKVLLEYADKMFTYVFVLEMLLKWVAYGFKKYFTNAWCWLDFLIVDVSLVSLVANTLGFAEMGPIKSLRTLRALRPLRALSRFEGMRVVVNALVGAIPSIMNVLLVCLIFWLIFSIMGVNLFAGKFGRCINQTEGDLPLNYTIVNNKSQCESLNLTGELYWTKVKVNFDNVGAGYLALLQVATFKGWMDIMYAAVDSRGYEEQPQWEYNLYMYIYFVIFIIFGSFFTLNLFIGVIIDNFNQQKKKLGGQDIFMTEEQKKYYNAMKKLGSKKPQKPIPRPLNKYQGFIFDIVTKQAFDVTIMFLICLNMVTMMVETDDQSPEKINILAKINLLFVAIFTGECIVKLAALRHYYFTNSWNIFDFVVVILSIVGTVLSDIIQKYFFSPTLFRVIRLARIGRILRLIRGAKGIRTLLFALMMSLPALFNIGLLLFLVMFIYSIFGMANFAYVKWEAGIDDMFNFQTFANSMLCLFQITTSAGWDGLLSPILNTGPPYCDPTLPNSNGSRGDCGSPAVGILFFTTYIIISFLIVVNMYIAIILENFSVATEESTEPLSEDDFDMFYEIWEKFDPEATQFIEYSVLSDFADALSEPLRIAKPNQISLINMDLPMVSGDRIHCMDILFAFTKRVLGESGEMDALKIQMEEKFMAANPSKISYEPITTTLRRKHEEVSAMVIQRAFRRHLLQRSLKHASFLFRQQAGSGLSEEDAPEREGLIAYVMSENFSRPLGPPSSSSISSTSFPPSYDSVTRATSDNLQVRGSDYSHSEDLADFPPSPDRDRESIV

| SMILES | IC50 [1] [µM] | IC50 [2] [µM] | IC50 [3] [µM] | IC50 [4] [µM] |
| --- | --- | --- | --- | --- |
| CSCC[C@@H]1NC(=O)[C@H](Cc2ccccc2)NC(=O)CNC(=O)[C@H](CC(C)C)NC(=O)[C@@H](NC(=O)[C@@H](N)CC(=O)O)CSSC[C@@H]2NC(=O)[C@@H]3CSSC[C@@H](C(=O)N[C@@H](CCCCN)C(=O)N[C@@H](Cc4ccc(O)cc4)C(=O)N[C@H](C(=O)N[C@@H](Cc4ccccc4)C(N)=O)C(C)C)NC(=O)[C@H](Cc4c[nH]c5ccccc45)NC(=O)[C@H](CCCCN)NC(=O)[C@H](Cc4cnc[nH]4)NC(=O)[C@H]([C@@H](C)O)NC(=O)[C@H](CCCNC(=N)N)NC(=O)[C@H](CO)NC(=O)[C@H](CSSC[C@H](NC(=O)[C@H](CCCCN)NC(=O)[C@H](CCCNC(=N)N)NC1=O)C(=O)N[C@@H](CC(N)=O)C(=O)N1CCC[C@H]1C(=O)N[C@@H](CC(=O)O)C(=O)N[C@@H](CC(N)=O)C(=O)N[C@@H](CC(=O)O)C(=O)N[C@@H](CCCCN)C(=O)N3)NC(=O)[C@H](C(C)C)NC(=O)[C@H](CC(C)C)NC(=O)[C@H](CC(N)=O)NC(=O)[C@@H]1CCCN1C(=O)[C@H](CCCNC(=N)N)NC2=O (H-DCLGFMRKCNPDNDKCCRPNLVCSRTHKWCKYVF-NH2; disulfide 2-17, 9-23, 16-30) | 0.0019 | 0.33 | > 10 | > 5 |
| CC[C@H](C)[C@@H]1NC(=O)[C@@H]2CSSC[C@@H]3NC(=O)[C@H](C(C)C)NC(=O)[C@H](CC(C)C)NC(=O)[C@H](CC(N)=O)NC(=O)[C@@H]4CCCN4C(=O)[C@H](CCC(=O)O)NC(=O)[C@H](CSSC[C@H](NC(=O)[C@@H](N)CC(=O)O)C(=O)N[C@@H](CC(C)C)C(=O)NCC(=O)N[C@@H](Cc4ccccc4)C(=O)N[C@@H](CCSC)C(=O)N[C@@H](CCCNC(=N)N)C(=O)N[C@@H](CCCCN)C(=O)N2)NC(=O)[C@H](CSSC[C@@H](C(=O)N[C@@H](CCCCN)C(=O)N[C@@H](Cc2ccc(O)cc2)C(=O)N[C@H](C(=O)N[C@@H](Cc2ccccc2)C(N)=O)C(C)C)NC(=O)[C@H](Cc2c[nH]c4ccccc24)NC(=O)[C@H](CCCCN)NC(=O)[C@H](Cc2cnc[nH]2)NC(=O)[C@H]([C@@H](C)O)NC(=O)[C@H](CCCNC(=N)N)NC(=O)[C@H](CO)NC3=O)NC(=O)[C@H](CCCCN)NC(=O)[C@H](CC(=O)O)NC(=O)[C@H](CC(N)=O)NC(=O)[C@H](CC(=O)O)NC(=O)[C@@H]2CCCN2C1=O (H-DCLGFMRKCIPDNDKCCEPNLVCSRTHKWCKYVF-NH2; disulfide 2-17, 9-23, 16-30) | 0.017 |  | > 10 | > 5 |
| CC[C@H](C)[C@@H]1NC(=O)[C@@H]2CSSC[C@@H]3NC(=O)[C@H](C(C)C)NC(=O)[C@H](CC(C)C)NC(=O)[C@H](CC(N)=O)NC(=O)[C@@H]4CCCN4C(=O)[C@H](CCCNC(=N)N)NC(=O)[C@H](CSSC[C@H](NC(=O)[C@@H](N)CC(=O)O)C(=O)N[C@@H](CC(C)C)C(=O)NCC(=O)N[C@@H](Cc4ccccc4)C(=O)N[C@@H](CCSC)C(=O)N[C@@H](CCCNC(=N)N)C(=O)N[C@@H](CCCCN)C(=O)N2)NC(=O)[C@H](CSSC[C@@H](C(=O)N[C@@H](CCCCN)C(=O)N[C@@H](Cc2ccc(O)cc2)C(=O)N[C@H](C(=O)N[C@@H](Cc2cccc4ccccc24)C(N)=O)C(C)C)NC(=O)[C@H](Cc2c[nH]c4ccccc24)NC(=O)[C@H](CCCCN)NC(=O)[C@H](Cc2cnc[nH]2)NC(=O)[C@H]([C@@H](C)O)NC(=O)[C@H](CCCNC(=N)N)NC(=O)[C@H](CO)NC3=O)NC(=O)[C@H](CCCCN)NC(=O)[C@H](CC(=O)O)NC(=O)[C@H](CC(N)=O)NC(=O)[C@H](CC(=O)O)NC(=O)[C@@H]2CCCN2C1=O (H-DCLGFMRKCIPDNDKCCRPNLVCSRTHKWCKYV[1Nal]-NH2; disulfide 2-17, 9-23, 16-30) | 0.005 | 0.04 | 1.8 | > 5 |
| CC[C@H](C)[C@@H]1NC(=O)[C@@H]2CSSC[C@@H]3NC(=O)[C@H](C(C)C)NC(=O)[C@H](CC(C)C)NC(=O)[C@H](CC(N)=O)NC(=O)[C@@H]4CCCN4C(=O)[C@H](CCCNC(=N)N)NC(=O)[C@H](CSSC[C@H](NC(=O)[C@@H](N)CC(=O)O)C(=O)N[C@@H](CC(C)C)C(=O)NCC(=O)N[C@@H](Cc4ccccc4)C(=O)N[C@@H](CCSC)C(=O)N[C@@H](CCCNC(=N)N)C(=O)N[C@@H](CCCCN)C(=O)N2)NC(=O)[C@H](CSSC[C@@H](C(=O)N[C@@H](CCCCN)C(=O)N[C@@H](Cc2ccc(O)cc2)C(=O)N[C@H](C(=O)N[C@@H](Cc2ccccc2)C(N)=O)C(C)C)NC(=O)[C@H](Cc2c[nH]c4ccccc24)NC(=O)[C@H](CCCCN)NC(=O)[C@H](Cc2cnc[nH]2)NC(=O)[C@H]([C@@H](C)O)NC(=O)[C@H](CCCNC(=N)N)NC(=O)[C@H](CO)NC3=O)NC(=O)[C@H](CCCCN)NC(=O)[C@H](CC(=O)O)NC(=O)[C@H](CC(N)=O)NC(=O)[C@H](CC(=O)O)NC(=O)[C@H](CCC(=O)O)NC1=O (H-DCLGFMRKCIEDNDKCCRPNLVCSRTHKWCKYVF-NH2; disulfide 2-17, 9-23, 16-30) | 0.0025 |  | > 10 | > 5 |
| CC[C@H](C)[C@@H]1NC(=O)[C@@H]2CSSC[C@@H]3NC(=O)[C@H](Cc4c[nH]c5ccccc45)NC(=O)[C@H](CC(C)C)NC(=O)[C@H](CC(N)=O)NC(=O)[C@@H]4CCCN4C(=O)[C@H](CCCNC(=N)N)NC(=O)[C@H](CSSC[C@H](NC(=O)[C@@H](N)CC(=O)O)C(=O)N[C@@H](CC(C)C)C(=O)NCC(=O)N[C@@H](Cc4ccccc4)C(=O)N[C@@H](CCSC)C(=O)N[C@@H](CCCNC(=N)N)C(=O)N[C@@H](CCCCN)C(=O)N2)NC(=O)[C@H](CSSC[C@@H](C(=O)N[C@@H](CCCCN)C(=O)N[C@@H](Cc2ccc(O)cc2)C(=O)N[C@H](C(=O)N[C@@H](Cc2ccccc2)C(N)=O)C(C)C)NC(=O)[C@H](Cc2c[nH]c4ccccc24)NC(=O)[C@H](CCCCN)NC(=O)[C@H](Cc2cnc[nH]2)NC(=O)[C@H]([C@@H](C)O)NC(=O)[C@H](CCCNC(=N)N)NC(=O)[C@H](CO)NC3=O)NC(=O)[C@H](CCCCN)NC(=O)[C@H](CC(=O)O)NC(=O)[C@H](CC(N)=O)NC(=O)[C@H](CC(=O)O)NC(=O)[C@@H]2CCCN2C1=O (H-DCLGFMRKCIPDNDKCCRPNLWCSRTHKWCKYVF-NH2; disulfide 2-17, 9-23, 16-30) | 0.042 | 0.06 | 3.2 | > 5 |
| CSCC[C@@H]1NC(=O)[C@H](Cc2ccccc2)NC(=O)CNC(=O)[C@H](CC(C)C)NC(=O)[C@@H](NC(=O)[C@@H](N)CC(=O)O)CSSC[C@@H]2NC(=O)[C@@H]3CSSC[C@@H](C(=O)N[C@@H](CCCCN)C(=O)N[C@@H](Cc4ccc(O)cc4)C(=O)N[C@H](C(=O)N[C@@H](Cc4ccccc4)C(N)=O)C(C)C)NC(=O)[C@H](Cc4c[nH]c5ccccc45)NC(=O)[C@H](CCCCN)NC(=O)[C@H](Cc4cnc[nH]4)NC(=O)[C@H]([C@@H](C)O)NC(=O)[C@H](CCCNC(=N)N)NC(=O)[C@H](CO)NC(=O)[C@H](CSSC[C@H](NC(=O)[C@H](CCCCN)NC(=O)[C@H](CCCNC(=N)N)NC1=O)C(=O)N[C@@H](CC(=O)O)C(=O)N1CCC[C@H]1C(=O)N[C@@H](CC(=O)O)C(=O)N[C@@H](CC(N)=O)C(=O)N[C@@H](CC(=O)O)C(=O)N[C@@H](CCCCN)C(=O)N3)NC(=O)[C@H](C(C)C)NC(=O)[C@H](CC(C)C)NC(=O)[C@H](CC(N)=O)NC(=O)[C@@H]1CCCN1C(=O)[C@H](CCCNC(=N)N)NC2=O (H-DCLGFMRKCDPDNDKCCRPNLVCSRTHKWCKYVF-NH2; disulfide 2-17, 9-23, 16-30) | 0.004 |  | > 10 | > 5 |
| CC[C@H](C)[C@@H]1NC(=O)[C@@H]2CSSC[C@@H]3NC(=O)[C@H](C(C)C)NC(=O)[C@H](CC(C)C)NC(=O)[C@H](CC(N)=O)NC(=O)[C@H](CCCCN)NC(=O)[C@H](CCCNC(=N)N)NC(=O)[C@H](CSSC[C@H](NC(=O)[C@@H](N)CC(=O)O)C(=O)N[C@@H](CC(C)C)C(=O)NCC(=O)N[C@@H](Cc4ccccc4)C(=O)N[C@@H](CCSC)C(=O)N[C@@H](CCCNC(=N)N)C(=O)N[C@@H](CCCCN)C(=O)N2)NC(=O)[C@H](CSSC[C@@H](C(=O)N[C@@H](CCCCN)C(=O)N[C@@H](Cc2ccc(O)cc2)C(=O)N[C@H](C(=O)N[C@@H](Cc2ccccc2)C(N)=O)C(C)C)NC(=O)[C@H](Cc2c[nH]c4ccccc24)NC(=O)[C@H](CCCCN)NC(=O)[C@H](Cc2cnc[nH]2)NC(=O)[C@H]([C@@H](C)O)NC(=O)[C@H](CCCNC(=N)N)NC(=O)[C@H](CO)NC3=O)NC(=O)[C@H](CCCCN)NC(=O)[C@H](CC(=O)O)NC(=O)[C@H](CC(N)=O)NC(=O)[C@H](CC(=O)O)NC(=O)[C@@H]2CCCN2C1=O (H-DCLGFMRKCIPDNDKCCRKNLVCSRTHKWCKYVF-NH2; disulfide 2-17, 9-23, 16-30) | 0.0023 |  | > 10 | > 5 |
| CSCC[C@@H]1NC(=O)[C@H](Cc2ccccc2)NC(=O)CNC(=O)[C@H](CC(C)C)NC(=O)[C@@H](NC(=O)[C@@H](N)CC(=O)O)CSSC[C@@H]2NC(=O)[C@@H]3CSSC[C@@H](C(=O)N[C@@H](CCCCN)C(=O)N[C@@H](Cc4ccc(O)cc4)C(=O)N[C@H](C(=O)N[C@@H](Cc4ccccc4)C(N)=O)C(C)C)NC(=O)[C@H](Cc4c[nH]c5ccccc45)NC(=O)[C@H](CCCCN)NC(=O)[C@H](Cc4cnc[nH]4)NC(=O)[C@H]([C@@H](C)O)NC(=O)[C@H](CCCNC(=N)N)NC(=O)[C@H](CO)NC(=O)[C@H](CSSC[C@H](NC(=O)[C@H](CCCCN)NC(=O)[C@H](CCCNC(=N)N)NC1=O)C(=O)N[C@@H](CCC(=O)O)C(=O)N1CCC[C@H]1C(=O)N[C@@H](CC(=O)O)C(=O)N[C@@H](CC(N)=O)C(=O)N[C@@H](CC(=O)O)C(=O)N[C@@H](CCCCN)C(=O)N3)NC(=O)[C@H](C(C)C)NC(=O)[C@H](CC(C)C)NC(=O)[C@H](CC(N)=O)NC(=O)[C@@H]1CCCN1C(=O)[C@H](CCCNC(=N)N)NC2=O (H-DCLGFMRKCEPDNDKCCRPNLVCSRTHKWCKYVF-NH2; disulfide 2-17, 9-23, 16-30) | 0.0021 |  | > 10 | > 5 |

— ChEMBL document CHEMBL3797186, “Single Residue Substitutions That Confer Voltage-Gated Sodium Ion Channel Subtype Selectivity in the NaV1.7 Inhibitory Peptide GpTx-1” (J Med Chem, 2016)
